# Results of several laboratories.
# Each line is one published result; the experiments were not run side by side.
# CSF1R: Macrophage colony-stimulating factor 1 receptor (CSF1R, Homo sapiens, UniProt P07333)
# CSF1R autoinhibited: Macrophage colony-stimulating factor 1 receptor, autoinhibited (CSF1R, Homo sapiens, UniProt P07333)
Compound,target,observed,technique,tested at,remaining binding
O=C(c1ccc(Nc2nccc(-c3cc4ccccc4s3)n2)cc1)N1CCC(N2CCCC2)CC1,CSF1R,binding,competition with immobilised ligand,1 µM,42%
Cc1nc(NC(=O)N2CCC[C@H]2C(N)=O)sc1-c1ccnc(C(C)(C)C(F)(F)F)c1,CSF1R autoinhibited,binding,competition with immobilised ligand,10 µM,98%
Cc1cc(-n2nc(Cc3cc(F)cc(C(F)(F)F)c3)nc2C)ccc1C(N)=O,CSF1R autoinhibited,cell-free assay,competition with immobilised ligand,1 µM,100%
CCN1CCN(Cc2ccc(C(=O)Nc3ccc(C)c(Oc4ccc5c(c4)CC(=O)N5)c3)cc2C(F)(F)F)CC1,CSF1R autoinhibited,binding,competition with immobilised ligand,1 µM,100%
O=C(c1ccc(Nc2ncc(Cl)c(-c3ccc(Cl)s3)n2)cc1)N1CCC(N2CCCC2)CC1,CSF1R,binding,competition with immobilised ligand,1 µM,5.1%
C[C@H]1CCN(c2nccc(-c3cnn4ncccc34)n2)C1,CSF1R autoinhibited,binding,,1 µM,75%
O=C(NCCCN1CCOCC1)c1ccc(Nc2ncc(Cl)c(-c3ccc(Cl)s3)n2)cc1,CSF1R,binding,competition with immobilised ligand,1 µM,15%
COc1ncc2cc3ccccc3nc2c1C#N,CSF1R autoinhibited,cell-free assay,competition with immobilised ligand,5 µM,97%
COc1cnc(Nc2cccc(S(N)(=O)=O)c2)nc1N1CCN(c2ccccc2)CC1,CSF1R,binding,competition with immobilised ligand,1 µM,100%
CC(C)(C)c1ccc(-c2nc(CBr)nn2-c2cccc(O)c2)cc1,CSF1R,cell-free assay,competition with immobilised ligand,10 µM,98%
O=C(Nc1c[nH]nc1C(=O)NC1CCNCC1)c1cc(F)cc(F)c1,CSF1R,binding,competition with immobilised ligand,1 µM,100%
O=C(O)[C@H]1[C@H](Cn2nnc3ccccc3c2=O)CC[C@@H]1C(=O)c1ccc(OCCC2CCOCC2)cc1,CSF1R autoinhibited,cell-free assay,competition with immobilised ligand,1 µM,100%
CN(C)c1ncc(F)c(-c2cnn3ncccc23)n1,CSF1R,binding,,1 µM,91%
CNC(=O)Nc1ccc2c(c1)[C@@]1(CC2)OC(=O)N(CC(=O)N(Cc2ccc(F)cc2)[C@@H](C)C(F)(F)F)C1=O,CSF1R autoinhibited,cell-free assay,competition with immobilised ligand,1 µM,100%
CC1CCCN1c1nccc(-c2cnn3ncccc23)n1 (stereo not drawn),CSF1R autoinhibited,binding,,1 µM,99%
Cc1cnc(Nc2ccc(C(=O)N3CCC(N4CCCC4)CC3)cc2)nc1-c1cc2ccccc2s1,CSF1R autoinhibited,binding,competition with immobilised ligand,1 µM,45%
CCOCCn1cc(C(=O)Nc2ccc(-n3nc(-c4cccnc4)cc3C(F)(F)F)cn2)ccc1=O,CSF1R autoinhibited,cell-free assay,competition with immobilised ligand,1 µM,100%
COc1cnc(Nc2cccc(S(N)(=O)=O)c2)nc1N1CCN(c2ccccc2)C(=O)C1,CSF1R autoinhibited,binding,competition with immobilised ligand,1 µM,87%
CN(C)c1nccc(-c2cnc3ncccn23)n1,CSF1R,binding,,1 µM,100%
CC(=O)C1=C(C)N(c2cccc(C(F)(F)F)c2)C(=O)N[C@@H]1c1ccc(C#N)nc1,CSF1R autoinhibited,cell-free assay,competition with immobilised ligand,1 µM,100%
Cc1cnn2ncc(-c3ccnc(N(C)C)n3)c2c1,CSF1R,binding,,1 µM,100%
C[C@@H](c1ccc(-n2cnc3c(N)ncnc32)cc1)N1CCc2nn(C)c(Cc3ccccc3)c2C1=O,CSF1R autoinhibited,binding,competition with immobilised ligand,0.1 µM,81%
C=CC(=O)N1CCC(C(=O)NCC(=O)N2CCN(c3nc(-c4cnc(N)nc4C(F)F)nc(N4CCOCC4)n3)CC2)CC1,CSF1R autoinhibited,binding,competition with immobilised ligand,1 µM,20%
COc1ccnn2ncc(-c3ccnc(N(C)C)n3)c12,CSF1R,binding,,1 µM,100%
O=C(NCC1CCOCC1)c1n[nH]cc1NC(=O)c1c(F)cccc1F,CSF1R,binding,competition with immobilised ligand,1 µM,100%
N#Cc1ccccc1CSc1nnc2c(n1)[nH]c1ccccc12,CSF1R,binding,competition with immobilised ligand,10 µM,100%
CCS(=O)(=O)c1cc2cc(C[C@@](O)(CC(C)(C)c3ccc(F)cc3C(N)=O)C(F)(F)F)[nH]c2cn1,CSF1R,cell-free assay,competition with immobilised ligand,1 µM,100%
Nc1ncc2c(n1)-c1c([nH]c3ccc(C#CC4CC4)cc13)CCCC2,CSF1R,binding,competition with immobilised ligand,1 µM,98%
CNC(=O)[C@@H]1CC[C@@H](n2c(-c3ccc4cnccc4c3)nc3ccc(C(=O)NCc4cccc(C(N)=O)c4)cc32)C1,CSF1R autoinhibited,binding,competition with immobilised ligand,1 µM,80%
O=C(NCCCN1CCOCC1)c1ccc(Nc2nccc(-c3cc4ccccc4s3)n2)cc1,CSF1R autoinhibited,binding,competition with immobilised ligand,1 µM,83%
CN([C@@H]1CCc2c(CC(=O)O)c3cc(S(C)(=O)=O)ccc3n2C1)S(=O)(=O)c1ccc(F)cc1,CSF1R autoinhibited,cell-free assay,competition with immobilised ligand,1 µM,93%
O=C(c1ccc(Nc2ncc(Cl)c(-c3cc4ccccc4s3)n2)cc1)N1CCC(N2CCCC2)CC1,CSF1R,binding,competition with immobilised ligand,1 µM,24%
COc1ccc2c(O[C@@H]3C[C@H]4C(=O)N[C@]5(C(=O)O)CC5/C=C\CCCCC[C@H](NC(=O)OC5CCCC5)C(=O)N4C3)cc(-c3csc(NC(=O)C(C)C)n3)nc2c1C (stereo partly drawn),CSF1R,cell-free assay,competition with immobilised ligand,1 µM,71%
c1cncc(-c2cccc(Nc3nccc(NC4CCCCC4)n3)c2)c1,CSF1R autoinhibited,binding,competition with immobilised ligand,10 µM,0%
N[C@H]1CCN(c2nccc(-c3cnn4ncccc34)n2)C1,CSF1R autoinhibited,binding,,1 µM,100%
C[C@@H]1CN(c2ccc3ncc(-c4ccc5[nH]nc(C6CC6)c5c4)n3n2)C[C@H](C)O1,CSF1R,binding,competition with immobilised ligand,0.5 µM,100%
